Reference: ChEMBL document CHEMBL1275567, “In vitro activity of TR-700, the antibacterial moiety of the prodrug TR-701, against linezolid-resistant strains” (2008)
In brackets after ≈: the same amount, converted by molar mass.

Experiments:
Type in all cases: functional
Enterococcus faecalis [1] = test: Antimicrobial activity against linezolid-resistant Enterococcus faecalis 413 harboring G2576U mutation in peptidyl transferase centre by broth microdilution method
Method in brief: (§1)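 MIC by CLSI broth microdilution for aerobically growing bacteria, in Mueller-Hinton II broth. Test organisms were recent clinical isolates from diverse geographic centers plus laboratory-derived oxazolidinone-resistant mutants. QC strains S. aureus ATCC 29213 and E. faecalis ATCC 29212 were included in each assay set to confirm proper assay performance.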

Staphylococcus aureus [2] = test: Antimicrobial activity against linezolid-resistant Staphylococcus aureus 131-6952X harboring plasmid borne cfr gene by broth microdilution method; method in brief: as §1
Staphylococcus aureus [3] = test: Antimicrobial activity against linezolid-resistant methicillin-resistant Staphylococcus aureus NRS127 by broth microdilution method; method in brief: as §1
Staphylococcus aureus [4] = test: Antimicrobial activity against linezolid-resistant Staphylococcus aureus CM/05 3067 harboring chromosomal cfr gene by broth microdilution method; method in brief: as §1
Staphylococcus aureus [5] = test: Antimicrobial activity against linezolid-resistant Staphylococcus aureus 480 harboring G2447U in peptidyl transferase centre by broth microdilution method; method in brief: as §1
Enterococcus faecalis [6] = test: Antimicrobial activity against linezolid-resistant Enterococcus faecalis 1172 harboring G2576U mutation in peptidyl transferase centre by broth microdilution method; method in brief: as §1
Staphylococcus aureus [7] = test: Antimicrobial activity against Staphylococcus aureus 1651 harboring G2576U mutation in peptidyl transferase centre by broth microdilution method; method in brief: as §1
Staphylococcus aureus [8] = test: Antimicrobial activity against linezolid-resistant Staphylococcus aureus 425 harboring G2447U in peptidyl transferase centre by broth microdilution method; method in brief: as §1
Enterococcus faecalis [9] = test: Antimicrobial activity against linezolid-resistant Enterococcus faecalis 411 harboring G2576U mutation in peptidyl transferase centre by broth microdilution method; method in brief: as §1
Staphylococcus aureus [10] = test: Antimicrobial activity against linezolid-resistant Staphylococcus aureus 1652 harboring U2500A mutation in peptidyl transferase centre by broth microdilution method; method in brief: as §1
Enterococcus faecalis [11] = test: Antimicrobial activity against linezolid-resistant Enterococcus faecalis 412 harboring G2576U mutation in peptidyl transferase centre by broth microdilution method; method in brief: as §1
Enterococcus faecalis [12] = test: Antimicrobial activity against linezolid-resistant Enterococcus faecalis 3128 harboring G2576U mutation in peptidyl transferase centre by broth microdilution method; method in brief: as §1
Enterococcus faecalis [13] = test: Antimicrobial activity against linezolid-resistant Enterococcus faecalis 414 harboring G2576U mutation in peptidyl transferase centre by broth microdilution method; method in brief: as §1
Enterococcus faecalis [14] = test: Antimicrobial activity against linezolid-resistant Enterococcus faecalis 3124 harboring G2576U mutation in peptidyl transferase centre by broth microdilution method; method in brief: as §1
Enterococcus faecium [15] = test: Antimicrobial activity against linezolid-resistant Enterococcus faecium 854 harboring G2576U mutation in peptidyl transferase centre by broth microdilution method; method in brief: as §1
Staphylococcus aureus [16] = test: Antimicrobial activity against […] 29213 by broth microdilution method; method in brief: as §1
Staphylococcus aureus [17] = test: Antimicrobial activity against linezolid-resistant Staphylococcus aureus 004-737X harboring plasmid borne cfr gene by broth microdilution method; method in brief: as §1
Staphylococcus aureus [18] = test: Antimicrobial activity against linezolid-resistant methicillin-resistant Staphylococcus aureus NRS120 harboring G2576U mutation in peptidyl transferase centre by broth microdilution method
Staphylococcus aureus [19] = test: Antimicrobial activity against linezolid-resistant Staphylococcus aureus by broth microdilution method; method in brief: as §1
Staphylococcus aureus [20] = test: Antimicrobial activity against linezolid-resistant methicillin-resistant Staphylococcus aureus NRS271 harboring G2576U mutation in peptidyl transferase centre by broth microdilution method; method in brief: as §1
Staphylococcus aureus [21] = test: Antimicrobial activity against linezolid-resistant methicillin-resistant Staphylococcus aureus NRS121 harboring G2576U mutation in peptidyl transferase centre by broth microdilution method; method in brief: as §1
Mammaliicoccus sciuri = test: Antimicrobial activity against linezolid-resistant Staphylococcus sciuri by broth microdilution method; method in brief: as §1
Staphylococcus aureus [22] = test: Antimicrobial activity against linezolid-resistant methicillin-resistant Staphylococcus aureus NRS119 harboring G2576U mutation in peptidyl transferase centre by broth microdilution method; method in brief: as §1
Staphylococcus hominis = test: Antimicrobial activity against linezolid-resistant Staphylococcus hominis by broth microdilution method; method in brief: as §1
[23] = test system: Staphylococcus epidermidis; test: Antimicrobial activity against linezolid-resistant Staphylococcus epidermidis by broth microdilution method; method in brief: as §1
Enterococcus faecium [24] = test: Antimicrobial activity against linezolid-resistant Enterococcus faecium by broth microdilution method; method in brief: as §1
Enterococcus faecalis [25] = test: Antimicrobial activity against linezolid-resistant Enterococcus faecalis by broth microdilution method; method in brief: as §1

Structure (SMILES): Cc1onc(-c2ccccc2)c1C(=O)N[C@@H]1C(=O)N2[C@@H]1SC(C)(C)[C@@H]2C(=O)O [OXACILLIN]
- MIC (Enterococcus faecalis [1]): > 32 µg/mL
- MIC (Staphylococcus aureus [2]): > 2 µg/mL
- MIC (Staphylococcus aureus [3]): 32 µg/mL (≈ 79.7 µM)
- MIC (Staphylococcus aureus [4]): > 32 µg/mL
- MIC (Staphylococcus aureus [5]): < 0.03 µg/mL
- MIC (Enterococcus faecalis [6]): 32 µg/mL (≈ 79.7 µM)
- MIC (Staphylococcus aureus [7]): > 32 µg/mL
- MIC (Staphylococcus aureus [8]): 0.12 µg/mL (≈ 0.299 µM)
- MIC (Enterococcus faecalis [9]): > 32 µg/mL
- MIC (Staphylococcus aureus [10]): 32 µg/mL (≈ 79.7 µM)
- MIC (Enterococcus faecalis [11]): 16 µg/mL (≈ 39.9 µM)
- MIC (Enterococcus faecalis [12]): 2 µg/mL (≈ 4.98 µM)
- MIC (Enterococcus faecalis [13]): 16 µg/mL (≈ 39.9 µM)
- MIC (Enterococcus faecalis [14]): 8 µg/mL (≈ 19.9 µM)
- MIC (Enterococcus faecium [15]): > 32 µg/mL
- MIC (Staphylococcus aureus [16]): 0.12 µg/mL (≈ 0.299 µM)
- MIC (Staphylococcus aureus [17]): > 2 µg/mL

Structure (SMILES): CN[C@H](CC(C)C)C(=O)N[C@H]1C(=O)N[C@@H](CC(N)=O)C(=O)N[C@H]2C(=O)N[C@H]3C(=O)N[C@H](C(=O)N[C@H](C(=O)O)c4cc(O)cc(O)c4-c4cc3ccc4O)[C@H](O)c3ccc(c(Cl)c3)Oc3cc2cc(c3O[C@@H]2O[C@H](CO)[C@@H](O)[C@H](O)[C@H]2O[C@H]2C[C@](C)(N)[C@H](O)[C@H](C)O2)Oc2ccc(cc2Cl)[C@H]1O [VANCOMYCIN]
- MIC (Enterococcus faecalis [1]): 1 µg/mL (≈ 0.69 µM)
- MIC (Enterococcus faecalis [6]): > 32 µg/mL
- MIC (Enterococcus faecalis [9]): 1 µg/mL (≈ 0.69 µM)
- MIC (Enterococcus faecalis [11]): 1 µg/mL (≈ 0.69 µM)
- MIC (Enterococcus faecalis [12]): > 32 µg/mL
- MIC (Enterococcus faecalis [13]): 32 µg/mL (≈ 22.1 µM)
- MIC (Enterococcus faecalis [14]): > 32 µg/mL
- MIC (Enterococcus faecium [15]): > 32 µg/mL

Structure (SMILES): CC1(C)S[C@@H]2[C@H](NC(=O)Cc3ccccc3)C(=O)N2[C@H]1C(=O)O [PENICILLIN G]
- MIC (Enterococcus faecalis [1]): 4 µg/mL (≈ 12 µM)
- MIC (Staphylococcus aureus [3]): 16 µg/mL (≈ 47.8 µM)
- MIC (Staphylococcus aureus [5]): 0.25 µg/mL (≈ 0.748 µM)
- MIC (Enterococcus faecalis [6]): 4 µg/mL (≈ 12 µM)
- MIC (Staphylococcus aureus [7]): 16 µg/mL (≈ 47.8 µM)
- MIC (Staphylococcus aureus [8]): 1 µg/mL (≈ 2.99 µM)
- MIC (Enterococcus faecalis [9]): 4 µg/mL (≈ 12 µM)
- MIC (Staphylococcus aureus [10]): 32 µg/mL (≈ 95.7 µM)
- MIC (Enterococcus faecalis [11]): 2 µg/mL (≈ 5.98 µM)
- MIC (Enterococcus faecalis [13]): 1 µg/mL (≈ 2.99 µM)
- MIC (Staphylococcus aureus [16]): 1 µg/mL (≈ 2.99 µM)

Structure (SMILES): CC(=O)NC[C@H]1CN(c2ccc(N3CCOCC3)c(F)c2)C(=O)O1 [LINEZOLID]
- MIC (Staphylococcus aureus [18]): 64 µg/mL (≈ 190 µM)
- MIC50 (Staphylococcus aureus [19]): 2 µg/mL (≈ 5.93 µM)
- MIC90 (Staphylococcus aureus [19]): 16 µg/mL (≈ 47.4 µM)
- MIC (Staphylococcus aureus [20]): 32 µg/mL (≈ 94.9 µM)
- MIC (Staphylococcus aureus [21]): 64 µg/mL (≈ 190 µM)
- MIC (Mammaliicoccus sciuri): 16 µg/mL (≈ 47.4 µM)
- MIC (Staphylococcus aureus [22]): 64 µg/mL (≈ 190 µM)
- MIC (Enterococcus faecalis [1]): 32 µg/mL (≈ 94.9 µM)
- MIC (Staphylococcus aureus [2]): 32 µg/mL (≈ 94.9 µM)
- MIC (Staphylococcus aureus [3]): 8 µg/mL (≈ 23.7 µM)
- MIC (Staphylococcus hominis): 16 µg/mL (≈ 47.4 µM)
- MIC (Staphylococcus aureus [4]): 16 µg/mL (≈ 47.4 µM)
- MIC (Staphylococcus aureus [5]): > 32 µg/mL
- MIC (Staphylococcus aureus [7]): 16 µg/mL (≈ 47.4 µM)
- MIC (Staphylococcus aureus [8]): 32 µg/mL (≈ 94.9 µM)
- MIC50 [23]: 32 µg/mL (≈ 94.9 µM)
- MIC90 [23]: > 128 µg/mL
- MIC (Staphylococcus aureus [10]): 32 µg/mL (≈ 94.9 µM)
- MIC (Enterococcus faecalis [13]): 32 µg/mL (≈ 94.9 µM)
- MIC50 (Enterococcus faecium [24]): 32 µg/mL (≈ 94.9 µM)
- MIC90 (Enterococcus faecium [24]): 64 µg/mL (≈ 190 µM)
- MIC (Enterococcus faecium [15]): 16 µg/mL (≈ 47.4 µM)
- MIC50 (Enterococcus faecalis [25]): 32 µg/mL (≈ 94.9 µM)
- MIC90 (Enterococcus faecalis [25]): 32 µg/mL (≈ 94.9 µM)
- MIC (Staphylococcus aureus [17]): 8 µg/mL (≈ 23.7 µM)

Structure (SMILES): Cn1nnc(-c2ccc(-c3ccc(N4C[C@H](CO)OC4=O)cc3F)cn2)n1 [TEDIZOLID]
- MIC (Staphylococcus aureus [18]): 8 µg/mL (≈ 21.6 µM)
- MIC50 (Staphylococcus aureus [19]): 0.25 µg/mL (≈ 0.675 µM)
- MIC90 (Staphylococcus aureus [19]): 2 µg/mL (≈ 5.4 µM)
- MIC (Staphylococcus aureus [20]): 2 µg/mL (≈ 5.4 µM)
- MIC (Staphylococcus aureus [21]): 4 µg/mL (≈ 10.8 µM)
- MIC (Mammaliicoccus sciuri): 2 µg/mL (≈ 5.4 µM)
- MIC (Staphylococcus aureus [22]): 4 µg/mL (≈ 10.8 µM)
- MIC (Staphylococcus aureus [2]): 1 µg/mL (≈ 2.7 µM)
- MIC (Staphylococcus aureus [3]): 1 µg/mL (≈ 2.7 µM)
- MIC (Staphylococcus hominis): 2 µg/mL (≈ 5.4 µM)
- MIC (Staphylococcus aureus [4]): 1 µg/mL (≈ 2.7 µM)
- MIC (Staphylococcus aureus [5]): 16 µg/mL (≈ 43.2 µM)
- MIC (Staphylococcus aureus [7]): 2 µg/mL (≈ 5.4 µM)
- MIC (Staphylococcus aureus [8]): 8 µg/mL (≈ 21.6 µM)
- MIC50 [23]: 4 µg/mL (≈ 10.8 µM)
- MIC90 [23]: 8 µg/mL (≈ 21.6 µM)
- MIC (Enterococcus faecalis [9]): 2 µg/mL (≈ 5.4 µM)
- MIC (Staphylococcus aureus [10]): 4 µg/mL (≈ 10.8 µM)
- MIC (Enterococcus faecalis [11]): 2 µg/mL (≈ 5.4 µM)
- MIC50 (Enterococcus faecium [24]): 2 µg/mL (≈ 5.4 µM)
- MIC90 (Enterococcus faecium [24]): 4 µg/mL (≈ 10.8 µM)
- MIC (Enterococcus faecium [15]): 2 µg/mL (≈ 5.4 µM)
- MIC (Staphylococcus aureus [16]): 1 µg/mL (≈ 2.7 µM)
- MIC50 (Enterococcus faecalis [25]): 4 µg/mL (≈ 10.8 µM)
- MIC90 (Enterococcus faecalis [25]): 4 µg/mL (≈ 10.8 µM)
- MIC (Staphylococcus aureus [17]): 0.5 µg/mL (≈ 1.35 µM)
